ChEMBL document CHEMBL1125346, “Guanidinophenyl-substituted enol lactones as selective, mechanism-based inhibitors of trypsin-like serine proteases” (J Med Chem, 1992)

Legend:
[1] = biological target: Chymotrypsinogen A (Bos taurus) (UniProt P00766); experiment: Time for which maximum percent inhibition persists was determined against alpha-chymotrypsin (17 nM); format: functional
In short: (§1)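 Enzyme incubated with excess lactone added from DMSO stock (final 10% DMSO); aliquots over 2 h diluted into substrate: chymotrypsin Suc-AAPF-pNA 315 µM, pH 7.2, 410 nm; t-PA Spectrozyme t-PA 0.2 mM, Tris-imidazole pH 8.4, 405 nm; HNE MeO-Suc-AAPV-pNA 150 µM, pH 7.4, 410 nm; plasmin Ts-GPK-pNA 157.4 µM, pH 7.8, 404 nm; thrombin Ts-GPR-pNA 75 µM, pH 8.0, 408 nm; trypsin Z-VGR-pNA 155 µM, pH 7.2, 404 nm. Activity given relative to a no-lactone control. Some runs used a 10-min substrate-free delay after dilution. ∞ means no recovery over 2 h.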

[2] = biological target: Chymotrypsinogen A (Bos taurus) (UniProt P00766); experiment: Time to reach maximum percent inhibition by the compound was determined against alpha-chymotrypsin (17 nM); format: functional
In short: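 α-Chymotrypsin with excess lactone (DMSO, 10% final) was sampled over 2 h into Suc-Ala-Ala-Pro-Phe-pNA (315 μM) in 0.2 M phosphate, pH 7.2. Absorbance at 410 nm gave the remaining activity versus a control without lactone. Minutes to maximal inhibition were taken.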

[3] = biological target: Chymotrypsinogen A (Bos taurus) (UniProt P00766); experiment: Maximum percent inhibition by the compound was determined against Chymotrypsinogen (17 nM); in short: as §1
[4] = biological target: T1, Neutrophil elastase (Homo sapiens) (UniProt P08246); experiment: Maximum percent inhibition by the compound was determined against human neutrophil elastase HNE(66 nM); in short: as §1
T1 sequence (whole entry): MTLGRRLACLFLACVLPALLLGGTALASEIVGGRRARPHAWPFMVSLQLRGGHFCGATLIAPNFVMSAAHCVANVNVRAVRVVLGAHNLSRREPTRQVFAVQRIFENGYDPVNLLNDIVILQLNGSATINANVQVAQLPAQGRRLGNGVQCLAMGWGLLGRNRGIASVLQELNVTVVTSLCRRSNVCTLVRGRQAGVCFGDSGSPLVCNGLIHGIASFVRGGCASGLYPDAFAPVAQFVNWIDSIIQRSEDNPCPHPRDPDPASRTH

[5] = biological target: T1, Neutrophil elastase (Homo sapiens); experiment: Time to reach maximum percent inhibition by the compound was determined against human neutrophil elastase HNE(66 nM); format: functional
In short: (§2)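 HNE was incubated with excess lactone in 10% final DMSO. Aliquots drawn during 2 h went into MeO-Suc-Ala-Ala-Pro-Val-pNA (150 μM) in 0.1 M phosphate, 0.5 M NaCl, pH 7.4, read at 410 nm. Activity was set relative to a lactone-free control, and the time (min) to peak inhibition was noted.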

[6] = biological target: Plasminogen (Homo sapiens) (UniProt P00747); experiment: Time to reach maximum percent inhibition by the compound was determined against plasmin(625 nM); format: functional
Sequence of Plasminogen (Homo sapiens) (P00747 97-580 limits assumed): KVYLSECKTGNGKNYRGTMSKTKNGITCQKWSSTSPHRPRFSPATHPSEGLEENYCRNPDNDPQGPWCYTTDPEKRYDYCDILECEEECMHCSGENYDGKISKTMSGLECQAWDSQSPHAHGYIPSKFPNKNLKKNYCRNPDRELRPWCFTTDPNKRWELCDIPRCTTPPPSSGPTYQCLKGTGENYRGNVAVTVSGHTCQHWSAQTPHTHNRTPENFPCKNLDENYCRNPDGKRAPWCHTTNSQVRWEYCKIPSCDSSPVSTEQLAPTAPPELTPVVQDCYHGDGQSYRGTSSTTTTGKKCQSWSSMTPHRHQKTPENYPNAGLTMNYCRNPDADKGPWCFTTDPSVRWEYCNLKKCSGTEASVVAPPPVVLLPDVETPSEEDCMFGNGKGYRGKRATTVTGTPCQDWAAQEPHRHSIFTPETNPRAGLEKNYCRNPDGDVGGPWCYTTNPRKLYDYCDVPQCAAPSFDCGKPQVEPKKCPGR
Sequence of Plasminogen (Homo sapiens) (P00747 581-810 limits assumed): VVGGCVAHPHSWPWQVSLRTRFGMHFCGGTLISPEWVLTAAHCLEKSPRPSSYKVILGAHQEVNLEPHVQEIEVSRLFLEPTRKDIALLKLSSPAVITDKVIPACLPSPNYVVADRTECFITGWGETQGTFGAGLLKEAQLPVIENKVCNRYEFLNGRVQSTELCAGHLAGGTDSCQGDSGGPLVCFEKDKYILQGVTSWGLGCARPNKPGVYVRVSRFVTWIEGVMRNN
In short: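 Plasmin plus excess lactone (10% final DMSO) was sampled over 2 h into Ts-Gly-Pro-Lys-pNA (157.4 μM) in 0.05 M phosphate, pH 7.8. The slope at 404 nm, relative to an enzyme-only control, gave residual activity. Minutes needed to reach maximal inhibition were reported.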

[7] = biological target: Plasminogen (Homo sapiens) (UniProt P00747); experiment: Substrate binding constant against plasmin
In short: (§3)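 Competitive substrate assay: lactone (DMSO, final 10% v/v) and chromogenic substrate combined in buffer, enzyme added, absorbance followed to steady state. Turnover-corrected semilog plot gives kobs; I0 vs I0/kobs replot (eq 6) with separately determined Km yields Ki and ka. Where no burst was seen, Ki was estimated from Km(app) replots using 15-s initial velocities. Buffers and substrates as in incubation assay.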

[8] = biological target: Plasminogen (Homo sapiens) (UniProt P00747); experiment: Second order rate constant against plasmin; in short: as §3
[9] = biological target: Plasminogen (Homo sapiens) (UniProt P00747); experiment: Time for which maximum percent inhibition persists was determined against plasmin(625 nM); * =no enzyme activity was recovered over 2 h; format: functional; in short: as §1
[10] = biological target: Plasminogen (Homo sapiens) (UniProt P00747); experiment: Maximum percent inhibition by the compound was determined against plasmin(625 nM); in short: as §1
[11] = biological target: Plasminogen (Homo sapiens) (UniProt P00747); experiment: Acylation rate constant against plasmin; in short: as §3
[12] = biological target: Tissue-type plasminogen activator (Homo sapiens) (UniProt P00750); experiment: Maximum percent inhibition by the compound was determined against Tissue plasminogen activator (19.4 nM); in short: as §1
Sequence of Tissue-type plasminogen activator (Homo sapiens) (P00750 36-562 limits assumed): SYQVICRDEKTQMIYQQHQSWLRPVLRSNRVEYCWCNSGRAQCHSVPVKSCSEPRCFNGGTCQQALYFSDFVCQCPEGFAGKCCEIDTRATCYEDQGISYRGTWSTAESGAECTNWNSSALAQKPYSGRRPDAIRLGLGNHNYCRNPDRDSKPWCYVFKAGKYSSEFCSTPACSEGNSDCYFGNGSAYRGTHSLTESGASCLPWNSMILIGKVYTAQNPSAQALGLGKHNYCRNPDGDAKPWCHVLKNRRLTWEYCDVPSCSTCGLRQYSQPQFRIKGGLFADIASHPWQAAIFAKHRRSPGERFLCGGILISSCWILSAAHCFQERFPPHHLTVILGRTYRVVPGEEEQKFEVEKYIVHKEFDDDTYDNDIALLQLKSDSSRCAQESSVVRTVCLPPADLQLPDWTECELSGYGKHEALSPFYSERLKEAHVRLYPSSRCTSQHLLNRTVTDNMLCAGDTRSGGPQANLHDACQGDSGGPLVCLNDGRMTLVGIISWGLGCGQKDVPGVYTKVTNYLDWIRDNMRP

[13] = biological target: Tissue-type plasminogen activator (Homo sapiens) (UniProt P00750); experiment: Time for which maximum percent inhibition persists was determined against Tissue plasminogen activator (19.4 nM); format: functional; in short: as §1
[14] = biological target: Tissue-type plasminogen activator (Homo sapiens) (UniProt P00750); experiment: Time to reach maximum percent inhibition by the compound was determined against Tissue plasminogen activator (19.4 nM); format: functional
In short: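 Tissue plasminogen activator was exposed to excess lactone (10% final DMSO). Over 2 h, aliquots were diluted into Spectrozyme t-PA (0.2 mM) in Tris-imidazole, I 0.3, pH 8.4. Hydrolysis at 405 nm gave residual activity relative to an enzyme-only control. The time (min) to reach maximal percent inhibition was recorded.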

[15] = biological target: Prothrombin (Homo sapiens) (UniProt P00734); experiment: Time to reach maximum percent inhibition by the compound was determined against thrombin (1.93 nM); format: functional
In short: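 Thrombin was incubated with excess lactone (DMSO, 10% final). Aliquots over 2 h were diluted into Ts-Gly-Pro-Arg-pNA (75 μM) in 0.05 M phosphate, 0.01 M EDTA, 10 g/L PEG 8000, 10 mg/L aprotinin, pH 8.0, and read at 408 nm against a no-lactone control. Time to maximal inhibition was recorded.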

[16] = biological target: T2, Serine protease 1 (Bos taurus) (UniProt P00760); experiment: Substrate binding constant against trypsin; in short: as §3
T2 sequence (whole entry): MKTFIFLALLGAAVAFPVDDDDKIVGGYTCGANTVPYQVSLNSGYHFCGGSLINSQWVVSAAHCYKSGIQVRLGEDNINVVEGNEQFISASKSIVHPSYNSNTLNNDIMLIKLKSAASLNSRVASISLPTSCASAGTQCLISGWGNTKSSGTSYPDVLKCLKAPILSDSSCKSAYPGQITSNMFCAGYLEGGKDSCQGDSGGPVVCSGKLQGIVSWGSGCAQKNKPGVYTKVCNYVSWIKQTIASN

[17] = biological target: T2, Serine protease 1 (Bos taurus); experiment: Second order rate constant against trypsin; in short: as §3
[18] = biological target: T2, Serine protease 1 (Bos taurus); experiment: Time to reach maximum percent inhibition by the compound was determined against trypsin (14.6 nM); format: functional
In short: (§4)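 Trypsin was incubated with excess lactone added from DMSO stock (10% final DMSO). Aliquots taken over 2 h were diluted into Z-Val-Gly-Arg-pNA (155 μM) in 0.2 M phosphate, pH 7.2, and read at 404 nm. Activity came from the absorbance slope versus a no-lactone control. Reported are minutes to maximal inhibition and minutes it persisted; ∞ means no recovery within 2 h.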

[19] = biological target: T3, Urokinase-type plasminogen activator (Homo sapiens, UniProt P00749); experiment: Decylation rate constant against Urokinase-type plasminogen activator
[20] = biological target: Prothrombin (Homo sapiens) (UniProt P00734); experiment: Maximum percent inhibition by the compound was determined against thrombin (1.93 nM); in short: as §1
[21] = biological target: T2, Serine protease 1 (Bos taurus); experiment: Acylation rate constant against trypsin; in short: as §3
Serine protease 1 = biological target: T4, Serine protease 1 (Bos taurus, UniProt P00760); experiment: Decylation rate constant against trypsin
T4 sequence (P00760 whole entry): T2 sequence (whole entry)
In short: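 Trypsin incubated 30–45 min with excess lactone (same I0/E0 as incubation assay). Free inhibitor removed by two 1-h centrifugations at 0 °C. Activity recovery followed at room temperature against an inhibitor-free control carried through the same treatment; kd is the slope of ln remaining activity vs time. Substrate Z-Val-Gly-Arg-pNA 155 µM, 0.2 M phosphate pH 7.2, 404 nm.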

[22] = Ratio of initial inhibitor concentration to initial Chymotrypsinogen concentration
In short: (§5)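 Ratio I0/E0 of lactone to enzyme in the 2-h incubation assay; lactone added from DMSO stock to buffered enzyme (final 10% DMSO).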

[23] = Ratio of initial inhibitor concentration to initial HNE concentration; in short: as §5
[24] = Ratio of initial inhibitor concentration to initial Plasmin concentration; in short: as §5
[25] = Ratio of initial inhibitor concentration to initial t-PA concentration; in short: as §5
[26] = Ratio of initial inhibitor concentration to initial thrombin concentration; in short: as §5
[27] = Ratio of initial inhibitor concentration to initial trypsin concentration; in short: as §5
[28] = Ratio of initial inhibitor concentration to initial urokinase concentration; in short: as §5
[29] = biological target: T3, Urokinase-type plasminogen activator
[30] = biological target: T3, Urokinase-type plasminogen activator; remark: listed apart in the source
[31] = biological target: T3, Urokinase-type plasminogen activator; remark: listed apart in the source
[32] = biological target: T1, Neutrophil elastase (Homo sapiens); experiment: Maximum percent inhibition by the compound was determined against human neutrophil elastase (HNE); in short: as §1
[33] = biological target: T1, Neutrophil elastase (Homo sapiens); experiment: Time for which maximum percent inhibition persists was determined against human neutrophil elastase (HNE); format: functional; in short: as §1
[34] = biological target: T1, Neutrophil elastase (Homo sapiens); experiment: Time to reach maximum percent inhibition by the compound was determined against human neutrophil elastase (HNE); format: functional; in short: as §2
[35] = biological target: Plasminogen (Homo sapiens) (UniProt P00747); experiment: Time for which maximum percent inhibition persists was determined against plasmin; format: functional; in short: as §1
[36] = biological target: Prothrombin (Homo sapiens) (UniProt P00734); experiment: Time for which maximum percent inhibition persists was determined against thrombin (1.93 nM); format: functional; in short: as §1
[37] = biological target: T2, Serine protease 1 (Bos taurus); experiment: Time for which maximum percent inhibition persists was determined against trypsin (14.6 nM); format: functional; in short: as §4
[38] = biological target: T2, Serine protease 1 (Bos taurus); experiment: Maximum percent inhibition by the compound was determined against trypsin (14.6 nM); in short: as §1
[39] = biological target: T3, Urokinase-type plasminogen activator; experiment: Time for which maximum percent inhibition persists was determined against Urokinase-type plasminogen activator e (300 nM); * =no enzyme activity was recovered over 2 h; format: functional

SMILES	TIME [1] [h]	TIME [2] [h]	inhibition [3] [%]	TIME [6] [h]	inhibition [10] [%]	inhibition [12] [%]	TIME [13] [h]	TIME [14] [h]	TIME [15] [h]	Ks [16] [µM]	Rate [17] [ka/Ks]	TIME [18] [h]	inhibition [20] [%]	Ka [21] [min⁻¹]	Ratio [22] [Io/Eo]	Ratio [23] [Io/Eo]	Ratio [24] [Io/Eo]	Ratio [25] [Io/Eo]	Ratio [26] [Io/Eo]	Ratio [27] [Io/Eo]	also measured
C=C1CC(c2ccc(NC(=N)N)cc2)CC(=O)O1 (centres undefined)	0.75	0	34	0	79	24	0.5	0.25	0.25	9.4	10	0.333	40	91	118	36	16	100	518	86	inhibition [4]: 27%; TIME [5]: 0.5 h; Ks [7]: 63.7 µM; Rate [8]: 1.5 ka/Ks; TIME [9]: No enzyme activity; Ka [11]: 97 min⁻¹; Kd [19]: 0.00015 s⁻¹; Kd (Serine protease 1): 3.3e-05 s⁻¹; Ratio [28]: 50 Io/Eo; Ks [29]: 0.12 µM; Rate [30]: 2 ka/Ks; Ka [31]: 0.24 min⁻¹
C=C1CCC(c2ccc(NC(=N)N)cc2)C(=O)O1 (centres undefined)	0	0.75	58	0	99	29	0	0	0	0.23	62	0	7	14	118	36	16	100	518	86	inhibition [32]: 22%; TIME [33]: 0 h; TIME [34]: 0.25 h; TIME [35]: 0 h; TIME [36]: 0 h; TIME [37]: 0.75 h; inhibition [38]: 97%; TIME [39]: No enzyme activity; Ratio [28]: 50 Io/Eo; Ks [29]: 0.33 µM; Rate [30]: 1180 ka/Ks; Ka [31]: 391 min⁻¹
